Reference: ChEMBL document CHEMBL1250517, “Synthesis and characterization of novel indole derivatives reveal improved therapeutic agents for treatment of ischemia/reperfusion (I/R) injury” (J Med Chem, 2010)

Columns and labels:
Rattus norvegicus [1] = assay: Antiinflammatory activity in Wistar rat assessed as inhibition of carrageenan-induced paw edema at 20 mg/kg, po administered prior to carrageenan challenge measured after 1 hrs post carrageenan challenge; type: functional
Rattus norvegicus [2] = assay: Antiinflammatory activity in Wistar rat assessed as inhibition of carrageenan-induced paw edema at 20 mg/kg, po administered prior to carrageenan challenge measured after 3 hrs post carrageenan challenge; type: functional
Rattus norvegicus [3] = assay: Antiinflammatory activity in Wistar rat assessed as inhibition of carrageenan-induced paw edema at 20 mg/kg, po administered prior to carrageenan challenge measured after 5 hrs post carrageenan challenge; type: functional
Mus musculus [4] = assay: Antiinflammatory activity in Kunming mouse assessed as inhibition of xylene-induced ear edema at 20 mg/kg, po; type: functional
PC-12 [5] = assay: Antioxidant activity against H2O2 scavenging activity in rat PC12 cells assessed as cell survival after 14 hrs by MTT assay; type: functional, cell-based; conditions: PC-12, 14 h
Summary of the method: (§1)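 PC12 cells (rat adrenal medulla pheochromocytoma) are exposed to free radicals. Compound is given either as preincubation before radical exposure or as incubation after exposure. Viability is read by MTT reduction.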

PC-12 [6] = assay: Antioxidant activity against nitric oxide scavenging activity in rat PC12 cells assessed as cell survival after 14 hrs by MTT assay; type: functional, cell-based; conditions: PC-12, 14 h; summary of the method: as §1
Mus musculus [7] = assay: Antiinflammatory activity in Kunming mouse assessed as inhibition of xylene-induced ear edema at 10 mg/kg, po; type: functional
Mus musculus [8] = assay: Antiinflammatory activity in Kunming mouse assessed as inhibition of xylene-induced ear edema at 5 mg/kg, po; type: functional
PC-12 [9] = assay: Antioxidant activity against hydroxyl scavenging activity in rat PC12 cells assessed as cell survival after 14 hrs by MTT assay; type: functional, cell-based; conditions: PC-12, 14 h; summary of the method: as §1
Rattus norvegicus [10] = assay: Antiinflammatory activity against ischemia-reperfused lung tissue edema Wistar rat assessed as ratio of wet tissue weight to dry tissue weight at 20 mg/kg, ip; type: functional; conditions: route intraperitoneal
Summary of the method: (§2)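 Hind-limb ischemia/reperfusion injury model in rats, with compound at 20 mg/kg. Local injury assessed in skeletal muscle and remote injury in lung. Tissue edema is expressed as wet-to-dry tissue weight ratio. Lipid peroxidation is measured as MDA in plasma and lung, and histology uses H&E-stained sections.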

Rattus norvegicus [11] = assay: Antiinflammatory activity in ischemia-reperfused Wistar rat assessed as TNFalpha level at 20 mg/kg, ip (RVb = 123.4 +/- 8.9 pg/mL); type: functional; conditions: route intraperitoneal; summary of the method: as §2
Rattus norvegicus [12] = assay: Antiinflammatory activity in ischemia-reperfused Wistar rat assessed as plasma MDA level at 20 mg/kg, ip (RVb = 3.53 +/- 0.34 nmol/mL); type: functional; conditions: route intraperitoneal; summary of the method: as §2
Rattus norvegicus [13] = assay: Antiinflammatory activity against ischemia-reperfused muscle tissue edema Wistar rat assessed as ratio of wet tissue weight to dry tissue weight at 20 mg/kg, ip; type: functional; conditions: route intraperitoneal; summary of the method: as §2
Rattus norvegicus [14] = assay: Antiinflammatory activity in ischemia-reperfused Wistar rat assessed as MPO level at 20 mg/kg, ip (RVb = 17.3 +/- 0.8 U/g); type: functional; conditions: route intraperitoneal; summary of the method: as §2
Rattus norvegicus [15] = assay: Antiinflammatory activity in ischemia-reperfused Wistar rat assessed as lung MDA level at 20 mg/kg, ip measured per gram of tissue (RVb = 72.4 +/- 5.1 nmol); type: functional; conditions: route intraperitoneal; summary of the method: as §2

| SMILES | inhibition in vivo at 20 mg/kg (Rattus norvegicus [1]) | inhibition in vivo at 20 mg/kg (Rattus norvegicus [2]) | inhibition in vivo at 20 mg/kg (Rattus norvegicus [3]) | inhibition in vivo at 20 mg/kg (Mus musculus [4]) | EC50 (PC-12 [5]) | EC50 (PC-12 [6]) | inhibition in vivo at 10 mg/kg (Mus musculus [7]) | inhibition in vivo at 5 mg/kg (Mus musculus [8]) | EC50 (PC-12 [9]) | Ratio (Rattus norvegicus [10]) | Activity (Rattus norvegicus [11]) | Activity (Rattus norvegicus [12]) | Ratio (Rattus norvegicus [13]) | Activity (Rattus norvegicus [14]) | Activity (Rattus norvegicus [15]) |
| --- | --- | --- | --- | --- | --- | --- | --- | --- | --- | --- | --- | --- | --- | --- | --- |
| C[C@H]1O[C@@H](CC=O)OC[C@H]1NC(=O)Cc1ccccc1 | 18.4% | 17.5% | 12.9% | 21.9% | – | – | – | – | – | – | – | – | – | – | – |
| COC(C[C@H]1OC[C@@H](NC(=O)Cc2ccccc2)[C@@H](C)O1)OC | 23.6% | 33.3% | 17.1% | 38.1% | – | – | – | – | – | – | – | – | – | – | – |
| COc1ccc2[nH]c3c(c2c1)CCN[C@@H]3C[C@H]1OC[C@@H](NC(=O)Cc2ccccc2)[C@@H](C)O1 | 44.7% | 52.4% | 34.3% | 66% | 86.8 µM | > 100 µM | 32.3% | 18.1% | 79.6 µM | – | – | – | – | – | – |
| C[C@H]1O[C@@H](C[C@H]2NCCc3c2[nH]c2ccccc32)OC[C@H]1NC(=O)Cc1ccccc1 | 34.2% | 47.6% | 21.4% | 44.4% | – | – | – | – | – | – | – | – | – | – | – |
| COC(=O)[C@@H]1Cc2c([nH]c3ccccc23)[C@@H](C[C@H]2OC[C@@H](NC(=O)Cc3ccccc3)[C@@H](C)O2)N1 | 39.5% | 49.2% | 35.7% | 60% | 91.6 µM | > 100 µM | 30.1% | 16.8% | 88.1 µM | – | – | – | – | – | – |
| COC(=O)[C@@H]1Cc2c([nH]c3ccccc23)[C@H](C[C@H]2OC[C@@H](NC(=O)Cc3ccccc3)[C@@H](C)O2)N1 | 28.9% | 38.1% | 20% | 40.6% | – | – | – | – | – | – | – | – | – | – | – |
| COc1ccc2[nH]c3c(c2c1)CCN[C@@H]3C[C@H]1OC[C@@H](N)[C@@H](C)O1 | 31.5% | 68.5% | 57.1% | 81.5% | 32.5 µM | 88.5 µM | 57.8% | 30.5% | 25.7 µM | 3.98 | 76.6 pg/mL | 2.05 nmol/mL | 4.03 | 10.7 U/g | 49.5 nmol |
| C[C@H]1O[C@@H](C[C@H]2NCCc3c2[nH]c2ccccc32)OC[C@H]1N | 21% | 59.7% | 30% | 50.4% | – | – | – | – | – | – | – | – | – | – | – |
| COC(=O)[C@@H]1Cc2c([nH]c3ccccc23)[C@@H](C[C@H]2OC[C@@H](N)[C@@H](C)O2)N1 | 26.3% | 61.4% | 48.6% | 74.3% | 45.7 µM | 96.3 µM | 60% | 35.2% | 50.9 µM | – | – | – | – | – | – |
| COC(=O)[C@@H]1Cc2c([nH]c3ccccc23)[C@H](C[C@H]2OC[C@@H](N)[C@@H](C)O2)N1 | 15.8% | 39.7% | 27.1% | 45.1% | – | – | – | – | – | – | – | – | – | – | – |
| COc1ccc2c(c1)c(CC(=O)O)c(C)n2C(=O)c1ccc(Cl)cc1 [INDOMETHACIN] | 47.3% | 65.1% | 54.3% | – | – | – | 73.6% | – | – | – | – | – | – | – | – |
| COc1ccc2[nH]cc(CCNC(C)=O)c2c1 [MELATONIN] | – | – | – | – | – | – | – | – | – | 3.55 | 53.6 pg/mL | 1.75 nmol/mL | 3.21 | 8.6 U/g | 40.6 nmol |
